Experimental data taken from ChEMBL document CHEMBL3745596, “Chlorophenoxy aminoalkyl derivatives as histamine H(3)R ligands and antiseizure agents” (Bioorg Med Chem, 2016).
Active and inactive are the calls of the source.

Experiments:
Histamine H3 receptor [1] = molecular target: T1, Histamine H3 receptor (Homo sapiens, UniProt Q9Y5N1); assay: Displacement of [3H]-Nalpha-methylhistamine from human recombinant histamine H3 receptor expressed in HEK293 cells after 90 mins; assay type: cell-based
T1 sequence (Q9Y5N1 whole entry): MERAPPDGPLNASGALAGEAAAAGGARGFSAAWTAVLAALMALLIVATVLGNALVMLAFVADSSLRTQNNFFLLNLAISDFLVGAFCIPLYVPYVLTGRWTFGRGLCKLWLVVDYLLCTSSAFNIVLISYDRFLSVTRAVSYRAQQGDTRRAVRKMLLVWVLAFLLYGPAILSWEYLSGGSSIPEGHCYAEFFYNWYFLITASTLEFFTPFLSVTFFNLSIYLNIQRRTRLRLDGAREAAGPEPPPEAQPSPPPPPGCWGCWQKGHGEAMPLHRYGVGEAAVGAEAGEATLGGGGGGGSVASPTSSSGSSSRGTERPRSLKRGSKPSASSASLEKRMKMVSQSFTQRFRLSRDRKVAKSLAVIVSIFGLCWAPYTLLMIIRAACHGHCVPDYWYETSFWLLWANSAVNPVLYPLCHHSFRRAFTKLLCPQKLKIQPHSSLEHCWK

Mus musculus [2] = assay: Neurotoxicity in CF1 albino mouse at 300 mg/kg, ip after 4 hrs by rotarod test; assay type: toxicity, organism-based; conditions: in vivo
Summary of the method: (§1)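 Rotarod neurotoxicity in male albino CF-1 mice dosed ip with compound suspended in 0.5% methylcellulose. Animal placed on a 1 inch diameter knurled plastic rod rotating at 6 rpm. Neurotoxicity scored when the animal falls off three times within 1 min. Readout is number of animals toxic/number tested at the stated time after dosing. TD50 with 95% confidence interval from the quantitative study.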

Mus musculus [3] = assay: Anticonvulsant activity in CF1 albino mouse assessed as protection against maximal electroshock-induced seizure at 3 mg/kg, ip after 0.5 hrs; assay type: functional, organism-based
Summary of the method: (§2)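 Male CF-1 mice dosed ip as suspension in 0.5% methylcellulose. Corneal electrodes deliver 60 Hz alternating current, 50 mA for […], after a drop of 0.5% tetracaine HCl in 0.9% NaCl per eye. Protection means abolition of hindlimb tonic extension; scored as protected/tested, or ED50 with 95% confidence interval.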

Mus musculus [4] = assay: Neurotoxicity in CF1 albino mouse at 100 mg/kg, ip after 4 hrs by rotarod test; assay type: toxicity, organism-based; conditions: in vivo; summary of the method: as §1
Mus musculus [5] = assay: Anticonvulsant activity in CF1 albino mouse assessed as protection against maximal electroshock-induced seizure at 30 mg/kg, ip after 0.5 hrs; assay type: functional, organism-based; summary of the method: as §2
Mus musculus [6] = assay: Neurotoxicity in CF1 albino mouse at 3 mg/kg, ip after 0.5 hrs by rotarod test; assay type: toxicity, organism-based; conditions: in vivo; summary of the method: as §1
Mus musculus [7] = assay: Neurotoxicity in CF1 albino mouse assessed as death at 100 mg/kg, ip after 0.5 hrs by rotarod test; assay type: toxicity, organism-based; conditions: in vivo
Summary of the method: (§3)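 Male albino CF-1 mice dosed ip with compound suspended in 0.5% methylcellulose, then placed on a 1-inch knurled plastic rod turning at 6 rpm. A fall three times within 1 min counted as neurotoxicity. Observations were made at 0.5 h and 4 h after dosing. Result given as animals showing toxicity per animals tested, with the kind of toxicity recorded.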

Mus musculus [8] = assay: Neurotoxicity in CF1 albino mouse at 10 mg/kg, ip after 0.5 hrs by rotarod test; assay type: toxicity, organism-based; conditions: in vivo
Summary of the method: (§4)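 Rotarod neurotoxicity in male CF-1 mice dosed ip as 0.5% methylcellulose suspension: mouse placed on 1 inch knurled rod rotating at 6 rpm; toxicity when the animal falls off three times within 1 min, with other signs noted. Scored as toxic/tested at 0.5 h and 4 h.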

Mus musculus [9] = assay: Neurotoxicity in CF1 albino mouse assessed as death at 300 mg/kg, ip after 0.5 hrs by rotarod test; assay type: toxicity, organism-based; conditions: in vivo; summary of the method: as §3
Mus musculus [10] = assay: Neurotoxicity in CF1 albino mouse at 30 mg/kg, ip after 4 hrs by rotarod test; assay type: toxicity, organism-based; conditions: in vivo; summary of the method: as §1
Mus musculus [11] = assay: Anticonvulsant activity in CF1 albino mouse assessed as protection against subcutaneous pentetrazole-induced seizure at 30 mg/kg, ip after 4 hrs; assay type: functional, organism-based
Summary of the method: (§5)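 Male CF-1 mice, ip in 0.5% methylcellulose; pentetrazole at CD97 (85 mg/kg) injected subcutaneously in a loose fold of neck skin. Observed 30 min; absence of even a threshold seizure (single clonic spasm lasting at least 5 s) counted as protection. Scored protected/tested, or ED50.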

Mus musculus [12] = assay: Anticonvulsant activity in CF1 albino mouse assessed as protection against maximal electroshock-induced seizure at 30 mg/kg, ip after 4 hrs; assay type: functional, organism-based; summary of the method: as §2
Mus musculus [13] = assay: Anticonvulsant activity in CF1 albino mouse assessed as protection against subcutaneous pentetrazole-induced seizure at 30 mg/kg, ip after 0.5 hrs; assay type: functional, organism-based; summary of the method: as §5
Mus musculus [14] = assay: Anticonvulsant activity in CF1 albino mouse assessed as protection against maximal electroshock-induced seizure at 10 mg/kg, ip after 0.5 hrs; assay type: functional, organism-based; summary of the method: as §2
Mus musculus [15] = assay: Neurotoxicity in CF1 albino mouse assessed as vocalization at 30 mg/kg, ip after 0.5 hrs by rotarod test; assay type: toxicity, organism-based; conditions: in vivo; summary of the method: as §4
Mus musculus [16] = assay: Anticonvulsant activity in CF1 albino mouse assessed as protection against subcutaneous pentetrazole-induced seizure at 100 mg/kg, ip after 0.5 hrs; assay type: functional, organism-based; summary of the method: as §5
Mus musculus [17] = assay: Anticonvulsant activity in CF1 albino mouse assessed as protection against maximal electroshock-induced seizure at 100 mg/kg, ip after 4 hrs; assay type: functional, organism-based; summary of the method: as §2
Rattus norvegicus [18] = assay: Anticonvulsant activity in Sprague-Dawley rat assessed as protection against pilocarpine-induced convulsive status epilepticus at 65 mg/kg, ip; assay type: functional, organism-based
Summary of the method: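 Male Sprague Dawley rats (150–180 g) dosed ip, pilocarpine 50 mg/kg ip given; compound dosed immediately at first behavioral Stage 3 seizure or 30 min later. Number protected from Racine Stage 3 or greater seizures recorded.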

Mus musculus [19] = assay: Anticonvulsant activity in CF1 albino mouse assessed as protection against maximal electroshock-induced seizure at 100 mg/kg, ip after 0.5 hrs; assay type: functional, organism-based; summary of the method: as §2
Mus musculus [20] = assay: Anticonvulsant activity in CF1 albino mouse assessed as protection against subcutaneous pentetrazole-induced seizure at 100 mg/kg, ip after 4 hrs; assay type: functional, organism-based; summary of the method: as §5
Mus musculus [21] = assay: Neurotoxicity in CF1 albino mouse assessed as death at 300 mg/kg, ip after 4 hrs by rotarod test; assay type: toxicity, organism-based; conditions: in vivo; summary of the method: as §3
Mus musculus [22] = assay: Neurotoxicity in CF1 albino mouse at 30 mg/kg, ip after 0.5 hrs by rotarod test; assay type: toxicity, organism-based; conditions: in vivo; summary of the method: as §1
[23] = Neuroprotective activity in hippocampal slice (unknown origin) assessed as protection against kainic acid-induced cell death using propidium iodide staining; assay type: functional; conditions: Hippocampus
Summary of the method: (§6)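 Organotypic hippocampal slice cultures exposed to NMDA or kainic acid alone or with compound; propidium iodide in all wells; PI fluorescence intensity of slices, proportional to cell death, compared with excitotoxin-only slices; qualitative.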

Mus musculus [24] = assay: Anticonvulsant activity in CF1 albino mouse assessed as protection against 6 Hz-psychomotor-induced seizure at 30 mg/kg, ip after 0.25 to 4 hrs; assay type: functional, organism-based
Summary of the method: (§7)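 Male CF-1 mice, ip suspension in 0.5% methylcellulose. Corneal stimulation 0.2 ms monopolar rectangular pulses at 6 Hz, 32 mA for 3 s via constant-current device; mice without minimal clonic phase seizure counted protected. Groups of four; read at 0.25, 0.5, 1, 2, 4 h; result as protected/tested.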

[25] = Neuroprotective activity in hippocampal slice (unknown origin) assessed as protection against NMDA-induced cell death using propidium iodide staining; assay type: functional; conditions: Hippocampus; summary of the method: as §6
Mus musculus [26] = assay: Neurotoxicity in CF1 albino mouse at 60 mg/kg, ip after 1 to 4 hrs by rotarod test; assay type: toxicity, organism-based; conditions: in vivo; summary of the method: as §1
Mus musculus [27] = assay: Anticonvulsant activity in CF1 albino mouse assessed as protection against 6 Hz-psychomotor-induced seizure at 60 mg/kg, ip after 4 hrs; assay type: functional, organism-based; summary of the method: as §7
Mus musculus [28] = assay: Neurotoxicity in CF1 albino mouse at 30 mg/kg, ip after 0.25 to 4 hrs by rotarod test; assay type: toxicity, organism-based; conditions: in vivo; summary of the method: as §1
[29] = Antiproliferative activity against human IMR32 cells assessed as cell viability after 48 hrs by formazan EZ4U dye based assay; conditions: IMR-32, 48 h
Summary of the method: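 HEK-293 (1.5 × 10⁴/well) or IMR-32 (2 × 10⁴/well) cells in DMEM with 10% FBS, 37 °C, 5% CO₂, grown 24 h to about 60% confluence; compounds 0.01–250 µM final, DMSO at most 1%, 48 h.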

Rattus norvegicus [30] = assay: Anticonvulsant activity in Sprague-Dawley rat assessed as protection against maximal electroshock-induced seizure at 30 mg/kg, po; assay type: functional
Histamine H3 receptor [31] = molecular target: T1, Histamine H3 receptor; assay: Antagonist activity at human recombinant histamine H3 receptor expressed in HEK293 cells assessed as inhibition of forskolin/(R)(-)-alpha-methylhistamine-induced cAMP accumulation after 1 hr by TR-FRET immunoassay; assay type: functional, cell-based
Summary of the method: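 HEK293 cells stably expressing hH3R, stimulated 30 min at room temperature with (R)(-)-α-methylhistamine (15 nM), forskolin and antagonist (0.1 nM–10 µM range) added together. cAMP read by TR-FRET (Eu-cAMP tracer, ULight anti-cAMP antibody, 1 h), converted via cAMP standard curve to % maximal response. Sigmoidal dose–response fit; mean of three experiments, each in triplicate.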

Mus musculus [32] = assay: Neurotoxicity in CF1 albino mouse assessed as unable to grasp rotarod and death at 100 mg/kg, ip after 0.5 hrs by rotarod test; assay type: toxicity, organism-based; conditions: in vivo; summary of the method: as §3
Liver microsome = assay: Drug metabolism in human liver microsomes after 2 hrs by UPLC-MS/MS analysis; assay type: ADME
Summary of the method: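 Pooled adult male and female human liver microsomes 1 mg/mL in 0.1 M Tris–HCl pH 7.4 with NADPH regeneration system; started after 5 min preincubation at 37 °C, incubated 2 h at 37 °C, stopped with cold methanol, centrifuged, supernatant analysed by UPLC with ESI tandem quadrupole MS.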

Cytochrome P450 3A4 = Cytochrome P450 3A4 (Homo sapiens, UniProt P08684); assay: Inhibition of CYP3A4 (unknown origin) up to 10 uM; assay type: ADME
Cytochrome P450 3A4, sequence (P08684 whole entry): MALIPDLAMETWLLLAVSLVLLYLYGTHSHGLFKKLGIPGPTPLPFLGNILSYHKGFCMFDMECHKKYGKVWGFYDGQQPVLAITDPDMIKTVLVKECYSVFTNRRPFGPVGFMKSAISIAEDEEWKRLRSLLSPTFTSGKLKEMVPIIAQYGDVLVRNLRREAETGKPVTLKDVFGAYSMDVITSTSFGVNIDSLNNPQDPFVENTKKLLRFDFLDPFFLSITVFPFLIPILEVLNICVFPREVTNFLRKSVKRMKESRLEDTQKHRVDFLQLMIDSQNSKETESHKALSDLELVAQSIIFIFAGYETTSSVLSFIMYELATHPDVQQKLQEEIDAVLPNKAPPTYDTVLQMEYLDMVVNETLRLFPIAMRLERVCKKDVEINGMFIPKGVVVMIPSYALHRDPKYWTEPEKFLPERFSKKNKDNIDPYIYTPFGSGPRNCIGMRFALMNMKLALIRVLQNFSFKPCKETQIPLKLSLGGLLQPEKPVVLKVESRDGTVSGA

Mus musculus [33] = assay: Anticonvulsant activity in CF1 albino mouse assessed as protection against 6 Hz-psychomotor-induced seizure at 50 mg/kg, ip after 4 hrs; assay type: functional, organism-based; summary of the method: as §7
Mus musculus [34] = assay: Neurotoxicity in CF1 albino mouse at 50 mg/kg, ip after 0.25 hrs by rotarod test; assay type: toxicity, organism-based; conditions: in vivo; summary of the method: as §1
Mus musculus [35] = assay: Anticonvulsant activity in CF1 albino mouse assessed as protection against 6 Hz-psychomotor-induced seizure at 50 mg/kg, ip after 0.25 hrs; assay type: functional, organism-based; summary of the method: as §7
Mus musculus [36] = assay: Anticonvulsant activity in CF1 albino mouse assessed as protection against 6 Hz-psychomotor-induced seizure at 50 mg/kg, ip after 2 hrs; assay type: functional, organism-based; summary of the method: as §7
Mus musculus [37] = assay: Neurotoxicity in CF1 albino mouse at 50 mg/kg, ip after 4 hrs by rotarod test; assay type: toxicity, organism-based; conditions: in vivo; summary of the method: as §1
Mus musculus [38] = assay: Neurotoxicity in CF1 albino mouse at 50 mg/kg, ip after 2 hrs by rotarod test; assay type: toxicity, organism-based; conditions: in vivo; summary of the method: as §1

Compound	Ki (Histamine H3 receptor [1])	Activity (Mus musculus [2])	Activity (Mus musculus [3])	Activity (Mus musculus [4])	Activity (Mus musculus [5])	Activity (Mus musculus [6])	Activity (Mus musculus [7])	Activity (Mus musculus [8])	Activity (Mus musculus [9])	Activity (Mus musculus [10])	Activity (Mus musculus [11])	Activity (Mus musculus [12])	Activity (Mus musculus [13])	Activity (Mus musculus [14])	Activity (Mus musculus [16])	Activity (Mus musculus [17])	Activity (Rattus norvegicus [18])	Activity (Mus musculus [19])	Activity (Mus musculus [20])	Activity (Mus musculus [22])	further results
CC1CCN(CCCCCOc2ccc(Cl)cc2)CC1.O=C(O)C(=O)O	0.8 µM	Non-toxic	inactive	Non-toxic	Active	Non-toxic	Toxic	Non-toxic	Toxic	Non-toxic	inactive	Active	inactive	inactive							Activity (Mus musculus [15]): Toxic
Clc1cccc(OCCCCCCCN2CCCCC2)c1.O=C(O)C(=O)O	0.333 µM			Non-toxic	inactive				Toxic	Non-toxic	inactive	inactive	inactive		inactive	inactive	Active	inactive	inactive	Non-toxic	Activity (Mus musculus [21]): Non-toxic
Clc1ccc(OCCCCCCN2CCCCC2)cc1.O=C(O)C(=O)O	0.265 µM	Non-toxic	inactive	Non-toxic	Active	Non-toxic	Toxic	Non-toxic	Toxic	Non-toxic	inactive	inactive	inactive	inactive			Active				Activity [23]: inactive; Activity (Mus musculus [24]): inactive; Activity [25]: inactive; Activity (Mus musculus [26]): Non-toxic; Activity (Mus musculus [27]): inactive; Activity (Mus musculus [28]): Non-toxic
COc1cccc2c1C(=O)c1c(O)c3c(c(O)c1C2=O)C[C@@](O)(C(=O)CO)C[C@@H]3O[C@H]1C[C@H](N)[C@H](O)[C@H](C)O1 [DOXORUBICIN]																					IC50 [29]: 0.0051 µM
CC1CCCN(CCCCCOc2ccc(Cl)cc2)C1.O=C(O)C(=O)O (configuration not stated)	0.133 µM	Non-toxic	inactive	Non-toxic	Active	Non-toxic		Non-toxic	Toxic	Non-toxic	inactive	inactive	inactive	inactive	inactive				inactive	Non-toxic	Activity (Rattus norvegicus [30]): 25%; IC50 [29]: 89 µM; EC50 (Histamine H3 receptor [31]): 0.072 µM; Activity (Mus musculus [32]): Toxic; Drug metabolism (Liver microsome): metabolite_detected; inhibition (INH) (Cytochrome P450 3A4): Not Active
Clc1ccc(OCCCCCCCN2CCCCCC2)cc1.O=C(O)C(=O)O	0.203 µM	Non-toxic	inactive	Non-toxic	Active	Non-toxic		Non-toxic		Non-toxic	inactive	inactive	inactive	inactive		Active		Active		Non-toxic	Activity (Rattus norvegicus [30]): 25%; Activity (Mus musculus [33]): inactive; Activity (Mus musculus [34]): Non-toxic; Activity (Mus musculus [35]): inactive; Activity (Mus musculus [36]): inactive; Activity (Mus musculus [37]): Non-toxic; Activity (Mus musculus [32]): Toxic; Activity (Mus musculus [38]): Non-toxic
